B1: NELF-E aptamer (parent)
chain: CCCAACGACUGCCGAGCGAGAUUACGCUUGAGCGCCCCACUGAGGAUGCCCACGGGCGAUUGGGGCACGG

Variants of: B1
Experiment: HiTS-RAP
Conditions: with NELF-E (Drosophila)
Outline: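 Kd came from weighted Hill fits to the first binding curve, with intensities normalised to sequencing intensity and averaged per sequence, keeping only fits whose variance was below 1,000,000. That curve was imaged on an Illumina GAIIx flowcell, where sequenced aptamer DNA templates with a T7 promoter and ter site had been transcribed in situ by T7 RNA polymerase and halted by GST-Tus (30 minutes, 37°C). Before each image, clusters equilibrated for 30 minutes at room temperature with NELF-E-mOrange at 0.064 to 1000 nM in HEPES binding buffer.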

Variant	Kd [nM]
G14A G20U	5.9
C12G A46G	44.8
G14U C38U	9.69
C13G C49U	31.9
G14U A43G	116
G14U A43U	84.4
C12G G64A	8.49
C13A A24G	9.1
C12G G16U	7.23
C13G C50U	14.7
G11U U61C	64.3
G11U U61A	41.1
C13U A39U	20.4
C13U A39G	7.82
C12G A19G	5.93
C12G U41G	5.67
G14U G63U	12.8
G14U G63A	11.9
C12A C13G	5.33
G14A G16A	6.86
G14A G16U	6.52
C12G U23G	5.85
C12G U23C	3.97
A15G	4.77

Variant	Kd [nM]
A15C	4
C13U U23G	4.9
G14U A31G	7.27
G14U A67G	6.8
G14U A67U	6.23
G14A A24G	5.71
G14U U28G	9.45
G14U A19G	6.25
G14U A19U	7.38
C12A U22G	4.37
C12G G65U	8.23
C12U U22G	5.99
C12A A24G	5.99
G14U G64A	6.6
C13U G16U	6.59
C12U A31G	6.76
C12G U61A	39.1
C12G G55U	8.9
C12G G55A	7.66
C12U A24G	5.74
C13G U60G	5.12
C13G U60C	8.4
C12G A24G	5.9
G14A A67U	6.56

Variant	Kd [nM]
G14A A67G	5.51
G14U C35U	10.1
C13G A46U	87.3
C13G A46G	47.3
C12G G18A	7.26
C13G C36U	7.49
C13G C36G	6.08
G14A G63A	12
C13G C25U	5.55
C13G C25G	5.76
G14U G65A	6.7
G14U G65U	8.73
G14U G56U	7.18
G14U G56A	9.7
C13G C17U	5.43
C13G C17G	4.68
C13U U41G	5.56
C12G C17G	5.66
C12G C17U	7.01
G14U G16A	6.74
G14U G16U	7.62
G14U C57U	5.72
C13G U61A	38.3
C13G U61C	73.4

Variant	Kd [nM]
C13G U61G	7.74
G14A U29C	4.73
G14A U29A	4.86
G14A U29G	5.42
G14U G48A	13.2
G14U C25U	7.71
G14U C25G	8.18
C12G A21U	6.04
C12G A21G	7.12
G14U C37U	21.2
C13A	5.28
C13G	4.88
C13U	4.41
C12G C53U	5.74
G14U G62A	19.1
C12A	4.42
C12G	5.44
C12U	4.54
C13U U29G	5.14
C13U A52U	10.1
C13U A52G	3.79
G14A A52G	4.13
C13U U22G	5.14
G14A G54A	12.4

Variant	Kd [nM]
C13G A21G	4.63
C13G A21U	5.52
C12U C17G	6.2
G14A C17U	5.62
G14A C17G	5.98
C13G G65U	6.4
C13G G65A	5.31
C13G A31U	5.78
C13G A31G	7.08
G14U G26A	5.3
G14U G26U	6.16
G14A U41G	5.69
G14A U23G	5.88
G14U	5.68
G14A	4.94
G14C	5.95
C13G G30A	4.93
C13G G30U	6.03
C13U A67U	3.81
C13U G54A	8.87
G14U U22G	6.53
G14U U22C	5.6
C13U G14U	5.39
C13U G26A	4.43

Variant	Kd [nM]
G11U U41G	6.22
C12U A19G	5.36
G14A C51U	7.06
C13G G32A	4.64
C13G A43U	27.8
C13G A43G	15.3
C12G G48A	9.02
G14U G34A	6.18
G14U G34U	5.16
C13G G63A	20.2
C13G G63U	7.98
C12G C33U	6
A15G A21G	5.12
C13G U28G	6.99
C13G U28C	8.82
C13G U28A	4.22
C13U C57U	4.06
G14A U28C	7.17
C12G A39G	10.3
C12G A39U	25
C12G G56U	6.08
C13G A24U	7.79
C13G A24G	5.57
C12G U28G	8.85

Variant	Kd [nM]
C12G U28C	8.42
C12G U28A	6.47
C13G C51U	6.36
C13G G34A	8.12
C13G G34U	5.43
C13G A15U	6.13
C13G A15G	6.03
C12G C37G	7.38
C12G C37U	16.6
C13U G64A	8.04
G14A A39G	9.46
G14A A39U	31
C13A G20U	7.23
C12G C57U	6.51
C12G G54A	18.2
C12G A59G	57.4
C12G C25G	4.47
C12G G62U	10.8
C13U A19G	6.42
C13U A19U	5
C13G C40G	5.72
C13G A19U	4.52
C13G A19G	5.43
G11U U29G	6

Variant	Kd [nM]
G11U U29A	5.62
G11U U29C	6.7
C13G G64U	8.93
C13G G64A	6.69
C13G G64C	5.83
C13G G26U	5.51
C13G G26A	4.79
C13U U28C	6.27
C13G U47A	11.8
C13G U47G	6.66
C12U U23G	5.04
C13G A52U	16.9
C13G A52G	4.96
C13U C37U	7.46
C12G G63U	13.7
C13G C57U	6.43
G14U A21G	6.69
G14U A21U	6.73
C13G C35U	14.4
C12G A15G	6.14
C12G A15U	6.36
G14U G54A	12.6
C13G G20A	7.5
C13G G20U	6.39

Variant	Kd [nM]
G11U U47G	7.92
C13U A15U	4.83
C13A U29G	5.66
G14A C53U	4.16
C12G G14U	6.28
C12G G14A	5.91
G14U C36U	8.6
C12G A67G	6.86
C12G A67U	7.12
C13G A39G	9.58
C13G A39U	19
G14A A15U	5.39
G14A A15C	4.43
G14A A15G	6.1
C13U A24G	5.12
C13G U23A	5.32
C13G U23G	5.29
C13G U23C	5.7
C12G U22G	5.79
C12G U22C	6.9
C12U U41G	6.2
C12G A52G	5.15
C12G A52U	16.2
C12G U47G	8.13

Variant	Kd [nM]
C13G C33U	5.79
C13G C33G	6.05
G14A C57U	6.72
C12U G14U	8.16
G14U U29C	7.48
G14U U29G	6.2
G14U U29A	5.7
G14U A39G	9.72
G14U A39U	32.5
C12U C13U	3.39
C12U C13G	5.4
C12G C13G	5.01
C12G C13U	5.88
C12G G34A	7.36
C13G C38U	6.55
C13G G16U	6.25
C13G G16A	6.87
G14U U41A	51.7
G14U U41G	6.33
C13G G54U	7.78
C13G G54A	13.8
G14A C33U	6.15
G14A A43G	9.58
G14A A19U	4.56

Variant	Kd [nM]
G14A A19G	5.88
C13U G20U	7.13
G14A A31G	5.95
C13G A67G	5.62
C13G A67U	7.5
C12G C66U	6.17
C12U U29G	5.46
C13G C66U	5.32
G11U U28C	9.24
C13U G34A	6.99
G14A G55U	8.79
C13G C53G	7.39
C13G C53U	3.49
C13G G45U	6.75
C13G G18U	6.2
C13G G18A	5.31
C13U C25G	4.69
G14U G18A	6.29
G14U G18U	7.17
C12G C36U	7.29
C13U G55A	5.87
C12G U29C	6.33
C12G U29G	5.61
C12G U29A	5.65

Variant	Kd [nM]
C13G C37A	21.7
C13G C37U	10.3
C13G C37G	6.46
C13G G56U	4.87
C13G G56A	6.97
C13G U41A	83.4
C13G U41C	64.2
C13G U41G	5.26
G14U U61C	86.8
G14U U61A	36
C13G G42U	5.35
C13G G42A	49
C12G A43G	26.1
G14A A21G	6.08
C12A U23G	5.88
G14A U22G	5.03
G14A U22C	5.13
G14U U47A	9.21
C13A U22G	5.85
C13G G55U	7.38
C13G G55A	6.77
C13G G55C	7.94
C12G C40U	126
C13G U22G	5.27

Variant	Kd [nM]
C13G U22C	4.85
G14U U23G	6.29
G14A U61A	30.3
C13G U29A	4.9
C13G U29C	4.94
C13G U29G	4.95
G14U A46G	57.2
C12U G34A	5.3
C12G A31G	7.14
G14U A52U	15.8
C13A U23G	5.96
C12U A39G	6.76
C12G G20U	7.97
C13G G14C	7.7
C13G G14A	6.02
C13G G14U	5.85
C13G G62U	7.22
C13G G62A	32.4
G14A G18A	5.3
G14U G20U	6.93
G14U G20A	6.93
G14U A15G	6.08
G14U A15U	6.94
C13U C17G	5.11

Variant	Kd [nM]
C13U C17U	4
C12U G16U	5.76
G14C U29G	5.67
C12G G26U	5.65
C12G G26A	4.12
G14A G30A	5.61
C13G G48A	11
C13G G48U	6.97
G14U C33U	5.15
C13G A59U	42.1
C13G A59G	12.2
G14U C40U	53.4
G14U C40G	9.9
G14U A24G	6.51
A15G A19G	6.95
C13G C27U	4.45
G14U G55U	9.69
G14U G55A	7.48
C13U A31G	5.17
G14U C17U	6.1
G14U C17G	6.27
C12G G42A	39.8

— the RNAGym collection of RNA variant scans (doi:10.1038/nmeth.2970)
